Results on 5 molecules are retold here after ChEMBL document CHEMBL2086243, “Spirocyclic nortriterpenoids with NGF-potentiating activity from the fruits of Leonurus heterophyllus” (J Nat Prod, 2012).

For data set [1], the system named is PC-12. In words: Potentiation of NGF-induced neurite outgrowth-promotion in rat PC12 cells at 10 uM incubated for 4 days in presence of 0.5 ng/mL NGF. The class given is functional, cell-based.
For data set [2], the system named is PC-12. In words: Potentiation of NGF-induced neurite outgrowth-promotion in rat PC12 cells assessed as increase in neurite length at 10 uM incubated for 4 days in presence of 0.5 ng/mL NGF (reference value: 21.1 micrometer). The class given is functional.
Data set [3] deals with PC-12. In words: Potentiation of NGF-induced neurite outgrowth-promotion in rat PC12 cells assessed as increase in neurite length at 1 uM incubated for 4 days in presence of 0.5 ng/mL NGF (reference value: 21.1 micrometer). The class given is functional.
Data set [4] deals with PC-12. In words: Toxicity in NGF-stimulated rat PC12 cells at > 30 uM incubated for 4 days in presence of 0.5 ng/mL NGF. The data set is classed as cell-based. To be noted: pc-12, 96 h. An outline of the steps:
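PC12 cells grown 24 h in DMEM + 10% HS/5% FBS, then exposed for 4 days to test samples with 0.5 ng/mL NGF in DMEM + 2% HS/1% FBS. After fixing in 4% paraformaldehyde−PBS and methylene blue staining, cells were examined under phase-contrast microscopy.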

In data set [5] the test system is PC-12. In words: Potentiation of NGF-induced neurite outgrowth-promotion in rat PC12 cells at 1 uM incubated for 4 days in presence of 0.5 ng/mL NGF. The class given is functional, cell-based.
In data set [6] the test system is PC-12. In words: Effect on cell morphology in rat PC12 cells at 1 to 10 uM incubated for 4 days in absence of NGF. The class given is functional, cell-based. The essentials:
(§1)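 PC12 cells seeded at 8 × 10^3 cells/cm2 in DMEM + 10% HS, 5% FBS, penicillin/streptomycin, 37 °C, 5% CO2, 24 h. Medium then switched to DMEM + 2% HS, 1% FBS and test samples added without NGF. After 4 days, cells fixed in 4% paraformaldehyde−PBS, stained with methylene blue, and morphology examined by phase-contrast microscopy. Triplicate wells.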

Data set [7] concerns PC-12. In words: Potentiation of NGF-induced neurite outgrowth-promotion in rat PC12 cells assessed as increase in neurite length at 1 to 30 uM incubated for 4 days in presence of 0.5 ng/mL NGF (reference value: 21.1 micrometer). The class given is functional, cell-based.
For data set [8], the system named is PC-12. In words: Potentiation of NGF-induced neurite outgrowth-promotion in rat PC12 cells at 1 to 30 uM incubated for 4 days in presence of 0.5 ng/mL NGF. The class given is functional, cell-based.
Data set [9] relates to PC-12. In words: Effect on cell morphology in rat PC12 cells at 1 to 30 uM incubated for 4 days in absence of NGF. The class given is functional, cell-based. An outline of the steps: as §1
For data set [10], the system named is PC-12. In words: Potentiation of NGF-induced neurite outgrowth-promotion in rat PC12 cells assessed as increase in neurite length at 30 uM incubated for 4 days in presence of 0.5 ng/mL NGF (reference value: 21.1 micrometer). The data set is classed as functional.

Structures are written as SMILES. Active and inactive are the calls of the source. The calls are words filed in the database; no cut-off is given here.

As for `CC1(C)CC[C@]2(CC[C@]3(C)C(=CC[C@@H]4[C@@]5(C)C[C@@H](O)[C@H](O)[C@@](C)(CO)[C@@H]5CC[C@]43C)[C@H]2O)C1`, the outcome with PC-12 [1] and in the data set on PC-12 [5] was Active. Moreover, the Activity is 33.1 um in the data set with PC-12 [2], 22.9 um in the data set with PC-12 [3], “Toxic” with PC-12 [4] and “Dose-dependent effect” in the data set with PC-12 [7]. Moreover, the outcome in the data set on PC-12 [6] was inactive.

As to `CC1(C)CC[C@]2(CC[C@]3(C)C(=CC[C@@H]4[C@@]5(C)C[C@@H](O)[C@H](OC(=O)/C=C/c6ccc(O)cc6)[C@@](C)(CO)[C@@H]5CC[C@]43C)[C@H]2O)C1` (relative stereo), the Activity result in the data set with PC-12 [8] is “Dose-dependent effect”; in the data set with PC-12 [2] it was 33.5 um; in the data set on PC-12 [3] it was 27.6 um; with PC-12 [10], 41.9 um; with PC-12 [7] it was “Dose-dependent effect”. Also, the outcome in the data set with PC-12 [9] was inactive.

Consider `CC1(C)CC[C@]2(CC[C@]3(C)C(=CC[C@@H]4[C@@]5(C)C[C@@H](O)[C@H](OC(=O)/C=C\c6ccc(O)cc6)[C@@](C)(CO)[C@@H]5CC[C@]43C)[C@H]2O)C1` (relative stereo), for which the Activity entry in the data set on PC-12 [8] is “Dose-dependent effect”; in the data set with PC-12 [2], 33.5 um; with PC-12 [3], 27.6 um; in the data set on PC-12 [10] it was 41.9 um; in the data set on PC-12 [7] it was “Dose-dependent effect”. Besides, the outcome in the data set on PC-12 [9] was inactive.

As to `COc1cc(/C=C/C(=O)O[C@H]2[C@H](O)C[C@@]3(C)[C@@H](CC[C@]4(C)[C@@H]3CC=C3[C@@H](O)[C@@]5(CCC(C)(C)C5)CC[C@]34C)[C@]2(C)CO)ccc1O` (relative stereo), the Activity entry was “Dose-dependent effect” in the data set with PC-12 [8]; 42 um in the data set with PC-12 [2]; 32.1 um with PC-12 [3]; 55.1 um in the data set on PC-12 [10]; “Dose-dependent effect” in the data set on PC-12 [7]. Also, the result with PC-12 [9] was inactive.

With `COc1cc(/C=C\C(=O)O[C@H]2[C@H](O)C[C@@]3(C)[C@@H](CC[C@]4(C)[C@@H]3CC=C3[C@@H](O)[C@@]5(CCC(C)(C)C5)CC[C@]34C)[C@]2(C)CO)ccc1O` (relative stereo), the Activity result with PC-12 [8] is “Dose-dependent effect”; in the data set on PC-12 [2], 42 um; in the data set with PC-12 [3], 32.1 um; in the data set on PC-12 [10] it was 55.1 um; in the data set with PC-12 [7], “Dose-dependent effect”. Moreover, in the data set on PC-12 [9], the outcome was inactive.
